KCNQ1 block: inhibitors of human KCNQ1 channel, primary screen, cell-based, thallium flux, high-throughput; CHO-K1 KCNQ1, FluxOR thallium flux fluorescence; hits give high values; 1.3% of 310,000 active; B-score at 10 µM; AID 2642, 2010; Potassium voltage-gated channel subfamily KQT member 1 (Homo sapiens), P51787;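 active = compounds whose thallium flux B-score, printed positive for inhibition, exceeds three library SD while starting fluorescence stays within three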;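 note: channel opened by potassium depolarization with thallium stimulus after 20 min compound exposure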
KCNQ1 pot: potentiators or activators of KCNQ1 channel, primary screen, cell-based, thallium flux, high-throughput; Potassium voltage-gated channel subfamily KQT member 1 (Homo sapiens), P51787; CHO-K1 KCNQ1, thallium flux FluxOR fluorescence; hits give high values; B-score at 10 µM; 0.35% of 310,000 active; AID 2648, 2010;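 active = fluorescence ratio B-score, a plate-corrected score, at least three library SD, with initial intensity B-score within 5 SD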
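Medium – assay buffer, equal DMSO in all wells · Material – CHO-K1 cell line with stable KCNQ1 potassium channel expression · Signal – kinetic FluxOR thallium fluorescence, 10-s 1-Hz baseline, 110-s post-stimulus read · Compound – single concentration per compound, DMSO matched to controls · Schedule – 37 °C overnight plating, 90-min dark dye load, 20-min compound pretreatment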
hERG rescue: hERG rescue from dofetilide block, primary screen, cell-based, CHO-hERG, FluxOR thallium flux, dofetilide IC70; activation (rescue from dofetilide block), less the hit threshold, % at 10 µM; 0.51% of 310,000 active; dofetilide IC70 present; AID 1511, 2009; Voltage-gated inwardly rectifying potassium channel KCNH2 (Homo sapiens), Q12809;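 active = activation above the mean of controls blocked by dofetilide plus 5 SD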;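 note: thallium influx through hERG after potassium depolarization seen as dye fluorescence rise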
KCC2 mod: KCC2 cotransporter modulators, thallium flux, primary screen, cell-based, HEK293 KCC2, FluoZin-2 fluorescence, MLSMR. AID 1456, 2008. 2.2% of 190,000 active. KCC2 cells, thallium flux FluoZin-2 fluorescence. B-score of Tl+ flux slope (higher = more flux/activation; lower = inhibition) at 10 µM. Solute carrier family 12 member 5 (Homo sapiens), Q9H2X9;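 active = thallium flux slope and its plate-corrected score both differing from the plate sample mean at a set confidence after two filtering rounds, in either direction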;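 note: slope of fluorescence scaled to starting intensity during 10 to 20 s after thallium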
KCNK9 block: KCNK9 potassium channel inhibitors, primary screen, HEK293 cells, thallium flux. FluxOR thallium flux fluorescence; hits give low values. B-score at 10 µM. 1.2% of 310,000 active. AID 488922, 2010;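 active = ratio B-score over 3 SD below the library mean, with starting fluorescence within 5 SD of its mean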;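 note: negative B-score means less thallium flux so channel inhibition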
KCNK3 block: human KCNK3 channel inhibitors, primary screen, CHO cells, FluxOR thallium flux, B-score; Potassium channel subfamily K member 3 (Homo sapiens), O14649; FluxOR fluorescence; hits give low values; B-score at 10 µM; 0.84% of 340,000 active; AID 602410, 2012;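 active = B-score under library mean minus 4 SD, starting fluorescence ratio at most library mean plus 5 SD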;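 note: more negative B-score means stronger inhibition of thallium flux through KCNK3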
Target sequence (O14649 whole entry, looked up): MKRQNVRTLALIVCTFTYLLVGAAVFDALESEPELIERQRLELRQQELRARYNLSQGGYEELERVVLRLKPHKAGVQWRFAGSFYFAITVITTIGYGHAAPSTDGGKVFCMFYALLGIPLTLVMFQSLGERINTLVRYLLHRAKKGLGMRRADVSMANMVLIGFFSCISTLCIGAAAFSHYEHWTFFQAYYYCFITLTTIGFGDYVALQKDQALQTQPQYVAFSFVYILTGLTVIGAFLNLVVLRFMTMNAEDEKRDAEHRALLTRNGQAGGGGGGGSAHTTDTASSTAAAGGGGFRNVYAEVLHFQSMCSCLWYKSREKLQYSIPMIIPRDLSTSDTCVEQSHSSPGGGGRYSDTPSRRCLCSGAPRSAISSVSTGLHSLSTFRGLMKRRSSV
KCC2 sec1: KCC2 modulators in sodium-free buffer, confirmation, cell-based, HEK293 KCC2, thallium flux, secondary assay; shares compounds with KCC2 mod; FluoZin2 fluorescence; hits give high values; normalised thallium flux (F/F0 slope) at 10 µM; 15% of 3,700 active;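 active = thallium flux slope above the same plate's solvent-only control mean plus 3 SD; inconclusive = the two replicate wells disagree; inactive = no significant difference from solvent-only control wells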
KCC2 bumet counter: thallium flux persisting under bumetanide in KCC2 cells, confirmation, counter-screen for KCC2 modulator project, cell-based, HEK293 KCC2, FluoZin2, secondary assay 3. AID 1714, 2009. shares compounds with KCC2 mod. HEK293-KCC2 + bumetanide/ouabain; hits give high values. 49% of 3,700 active. normalized thallium flux at 10 µM;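 active = thallium entry rate above the same plate's blocked-transporter control wells by more than 3 SD; inconclusive = the two repeat wells disagree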;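 note: raw slope of fluorescence over initial fluorescence between 10 and 20 s after thallium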
KCC2 sec2: KCC2 modulators without ouabain present, confirmation, cell-based, HEK293 KCC2, thallium flux, FluoZin2, secondary assay 2. shares compounds with KCC2 mod. thallium flux FluoZin2 fluorescence; actives lie on both sides; F/F0 rise rate, 10–20 s post-thallium. normalized thallium flux at 10 µM. 23% of 3,700 active;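 active = thallium flux slope more than 3 SD above or below the plate's solvent-only control mean, mostly below; inconclusive = the two repeat wells disagreed; inactive = no significant shift from solvent-only controls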;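 note: raw slope with 0.1% DMSO as baseline and bumetanide as block control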
HEK293 Tl flux: thallium flux modulation in parental HEK cells, confirmation, counter-screen for KCC2 modulator project, cell-based, counterscreen 1. 46% of 3,700 active. shares compounds with KCC2 mod. thallium flux rate (normalised fluorescence) at 10 µM. HEK293 parental cells, thallium flux FluoZin2, ouabain; baseline-ratio fluorescence slope, 10–20 s after thallium;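 active = thallium flux rate significantly above the same plate's solvent-only control wells, beyond their mean plus 3 SD; inconclusive = the two replicate wells gave conflicting results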
KCC2 retest ouab: KCC2 inhibitors and activators, ouabain retest, confirmation, HEK-KCC2 cells. HEK293-KCC2, thallium flux FluoZin2 fluorescence; bidirectional: low = inhibitor, high = activator. raw Tl+ flux slope (below DMSO = inhibition, above = activation) at 10 µM. AID 1717, 2009. shares compounds with KCC2 mod. 48% of 3,700 active;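 active = thallium flux slope beyond 3 SD from same-plate DMSO control mean in most replicates, usually higher, sometimes lower; inconclusive = repeat tests gave conflicting results; inactive = no significant difference from controls in most replicates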;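 note: slope of initial-normalized fluorescence between seconds 10 and 20 after thallium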
HEK counter2: native HEK Tl+ uptake effects, second counter-screen – HEK cells, counterscreen 2, counter-screen for KCC2 modulator project, confirmation. shares compounds with KCC2 mod. HEK293 parental, thallium flux FluoZin-2 fluorescence slope. thallium flux slope at 10 µM. 33% of 3,700 active;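 active = thallium flux slope above the same plate's solvent-control mean plus 3 SD in both duplicate wells; inconclusive = duplicate wells that disagreed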;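 note: run without ouabain in cells lacking the KCC2 cotransporter; slope of fluorescence scaled to its starting value between 10 and 20 s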
* hit, by the source's call; i = inactive; ? = inconclusive; . = no result shown. Most compounds without a hit are left out; they make up all but 4.1% or so of the library.

SMILES	KCNQ1 block	KCNQ1 pot	hERG rescue	KCC2 mod	KCNK9 block	KCNK3 block	KCC2 sec1	KCC2 bumet counter	KCC2 sec2	HEK293 Tl flux	KCC2 retest ouab	HEK counter2
CC(C)(C)c1ccc(C(=O)/C=C2\NC(=O)CS2)cc1	i	i	0	31*	i	i	0.0074	0.049*	0.05*	0.035*	0.043*	0.037*
O=C(CCN1CCN(Cc2ccccc2)CC1)Nc1cccc(Cl)c1	i	i	-20	-3.8*	i	i	0.0057	0.0052	0.024*	0.0078	0.014*	0.0099
CCOc1ncccc1C(=O)OCC(=O)c1ccc[nH]1	i	i	-13	-4.1*	i	i	0.01	0.0069	0.033	0.0043	0.021	0.012
Cc1cccc(-c2noc(CN(C(=O)c3ccc4c(c3)OCO4)C(C)C)n2)c1	i	i	-6	.	i	i	.	.	.	.	.	.
Cc1nn2c(NCC(C)C)c3c(nc2c1-c1ccccc1)CCC3	i	i	-11	9.5*	i	i	0.0088	0.0052	0.03	0.0073	0.018	0.011
O=c1oc2ccccc2c(Nc2ccccc2O)c1[N+](=O)[O-]	i	i	-4	-1.9	i	i	.	.	.	.	.	.
O=C(NNC(=O)c1cc(-c2ccccc2)nn1-c1ccccc1)c1ccccc1	i	i	4	29*	i	i	0.0059	0.1*	0.067*	0.067*	0.076*	0.063*
Cc1ccc(S(=O)(=O)N(C)C)cc1NC(=S)NC(C)CCC(C)C (stereo not drawn)	i	i	-4	0.081	i	i	.	.	.	.	.	.
COc1ccnc(CSC(N)=Nc2cccc(C(F)(F)F)c2)c1	i	i	-16	1.1	i	i	.	.	.	.	.	.
C/C(CCc1oc2ccccc2c1-c1ccc(C)o1)=N/O	i	i	-6	0.0039	i	i	.	.	.	.	.	.
CC(Sc1nnc(N)s1)C(=O)c1c(N)n(C)c(=O)n(C)c1=O (stereo not drawn)	.	.	.	.	.	i	.	.	.	.	.	.
O=C(Nc1nnc(-c2ccncc2)o1)c1ccc(Br)s1	i	i	-7	4.6*	i	i	0.017	0.0096*	0.031	0.014*	0.02	0.015*
O=C(NC(=S)Nc1ccccc1)c1ccc(Br)o1	i	13*	4	111*	i	i	0.046*	0.19*	0.062*	0.1*	0.13*	0.036*
CCc1ccc(-c2nc(CS(=O)CC(=O)NCc3cccnc3)c(C)o2)cc1 (stereo not drawn)	i	i	-8	4.4*	i	i	0.0052	0.0048	?	0.0076	?	0.011
COc1cccc(CNc2cc(CSc3ccc(Cl)cc3)nc(C)n2)c1	i	i	-10	.	i	i	0.0074	0.0032*	0.03	?	0.018	0.0094
COC(=O)c1c(Cc2ccccc2Cl)c[nH]c1C	i	i	-7	-0.79	i	i	.	.	.	.	.	.
O=C(O)c1cc(-c2ccc(Cl)cc2)n(-c2ccc(Cl)cc2)n1	i	i	-8	-2.5	i	i	.	.	.	.	.	.
CC1CCN(c2c(NCC3CCC(C(=O)NCCc4ccccc4)CC3)c(=O)c2=O)CC1 (stereo not drawn)	i	i	-15	-4.7*	i	i	0.0054	0.0053	?	0.0072	0.018	0.011
CC1CCCC(NC(=O)CCn2c(=S)oc3ccccc32)C1C (stereo not drawn)	i	i	-14	-0.84	i	i	0.0085	0.0068	0.032	0.0074	0.022	?
Cc1onc(-c2cccc(Cl)c2Cl)c1C(=O)O/N=C(\N)c1ccc([N+](=O)[O-])o1	i	i	-8	-4.9*	i	i	0.007	0.0033	?	0.0048*	0.017	0.0079*
COC(=O)c1cccc(NC(=O)NC(=O)c2ccccc2Cl)c1	i	i	-9	0.21	i	i	.	.	.	.	.	.
Cc1cc(S(=O)(=O)N2CCc3ccccc3C2)ccc1F	i	i	-6	.	i	i	.	.	.	.	.	.
CCOC(=O)c1ccc(NC(=O)NC2CC3CCC(C2)N3Cc2nnnn2C(C)(C)C)cc1 (stereo not drawn)	i	i	-5	0.12	i	i	.	.	.	.	.	.
O=C(Cn1[nH]c(=O)c2ccccc2c1=O)NC1CCN(Cc2ccccc2)CC1	i	i	-11	-4.3*	i	i	0.018	0.0038	0.029	0.0076	0.017	0.011
C=CCn1c(CSc2nc3ccccc3s2)n[nH]c1=S	i	i	-9	-4.4*	i	i	0.015	0.0093*	0.024*	0.0099*	0.014*	?

Screens deposited in PubChem by several laboratories.
